Results pooled from the literature.
Each line is one published result; the experiments were not run side by side.

CC(=O)c1nn(-c2ccccc2Cl)/c(=N/N=C(\C)c2ccc(NC(=O)c3ccccc3)cc2)s1  viability (HepG2; cell growth or viability; MTT; 0.156 µM): 30.2%
CC(C)(C)c1cnc(CSc2cnc(NC(=O)C3CCN(CCCCSc4cccc5c4C(=O)N(C4CCC(=O)NC4=O)C5=O)CC3)s2)o1 (centres unmarked)  viability (HH; cell growth or viability; CCK-8; 10 nM): 105%
CN(C)C1CCCN(C(=O)/C=C/c2nn(CC3CCCC3)c3ncnc(N)c23)C1 (centres unmarked)  EC50 (OE33; cell growth or viability; resazurin; 5 days): > 30 µM
CC(=NNC(=S)Nc1ccccc1)c1ccc(Nc2nnc(-c3ccc(Cl)cc3)c3ccccc23)cc1  cell death (HepG2; cell growth or viability; MTT; 10 µM): 95.7%
CC(=NNC(=O)COc1ccc2c(C)c(Cc3ccccc3)c(=O)oc2c1C)c1ccc(Br)cc1  viability (HepG2; cell growth or viability; MTT; 100 µg/mL): 34.7%
CC(=O)Nc1ccc(/C(C)=N/N=c2\sc(C(C)=O)nn2-c2ccc(C)cc2)cc1  viability (HepG2; cell growth or viability; MTT; 0.312 µM): 100%
CC(C)(C)c1cnc(CSc2cnc(NC(=O)C3CCN(CCCCCCCCSc4cccc5c4CN(C4CCC(=O)NC4=O)C5=O)CC3)s2)o1 (centres unmarked)  IC50 (HH; cell growth or viability; trypan blue; 48 h): 0.114 µM
O=C(Nc1ccc([N+](=O)[O-])cc1)Nc1cccc(C(F)(F)F)c1  IC50 (LAD2; degranulation): 0.75 µM
CC(C)(C)c1cnc(CSc2cnc(NC(=O)C3CCN(C(=O)CCCSc4cccc5c4C(=O)N(C4CCC(=O)NC4=O)C5=O)CC3)s2)o1 (centres unmarked)  viability (HH; cell growth or viability; CCK-8; 0.5 µM): 17.8%
O=C(Nc1ccc(C(F)(F)F)cc1)Nc1cccc([N+](=O)[O-])c1  IC50 (LAD2; degranulation): 0.37 µM
CNc1ncc2c(/C=C/C(=O)N3CCCC3)nn(CC3CCCC3)c2n1  EC50 (OE33; cell growth or viability; resazurin; 5 days): > 30 µM
CC(=O)Nc1ccc(Oc2nnc(-c3ccc(Cl)cc3)c3ccccc23)cc1  cell death (HepG2; cell growth or viability; MTT; 1.25 µM): 92.9%
Nc1ncnc2c1c(/C=C/C(=O)N1CCC(CCO)CC1)nn2CC1CCCC1  EC50 (OE33; cell growth or viability; resazurin; 5 days): > 30 µM
O=C(Nc1ccccc1)Nc1cccc(Br)c1  IC50 (LAD2; degranulation): 22.1 µM
CC(=NNC(=O)c1cccnc1)c1ccc(Nc2nnc(-c3ccc(Cl)cc3)c3ccccc23)cc1  cell death (HepG2; cell growth or viability; MTT; 10 µM): 96.8%
CCOC(=O)c1nn(-c2cccc(Cl)c2)/c(=N/N=C(\C)c2ccc(NC(=O)c3ccc(Cl)cc3)cc2)s1  viability (HepG2; cell growth or viability; MTT; 5 µM): 2.59%
CC(=NNC(=O)c1ccccc1O)c1ccc(Nc2nnc(-c3ccc(Cl)cc3)c3ccccc23)cc1  cell death (HepG2; cell growth or viability; MTT; 5 µM): 84.2%
CC(C)(C)c1cnc(CSc2cnc(NC(=O)C3CCN(CCCCCSc4cccc5c4CN(C4CCC(=O)NC4=O)C5=O)CC3)s2)o1 (centres unmarked)  viability (HH; cell growth or viability; CCK-8; 0.25 µM): 0%
COC(=O)/C=C/c1nn(CC2CCCC2)c2ncnc(N)c12  EC50 (OE33; cell growth or viability; resazurin; 5 days): > 30 µM
O=C(Nc1ccc(Oc2nnc(-c3ccc(Cl)cc3)c3ccccc23)cc1)c1cccc([N+](=O)[O-])c1  cell death (HepG2; cell growth or viability; MTT; 2.5 µM): 96.4%
CNc1ncc2c(/C=C/C(=O)N3CCC(COC)CC3)nn(Cc3cccc(C)c3)c2n1  EC50 (OE33; cell growth or viability; resazurin; 5 days): > 30 µM
CC(=NNC(N)=S)c1ccc(Nc2nnc(-c3ccc(Cl)cc3)c3ccccc23)cc1  cell death (HepG2; cell growth or viability; MTT; 2.5 µM): 91.9%
CNc1ncc2c(/C=C/C(=O)N3CCC(OC)CC3)nn(Cc3ccc(OC)cc3)c2n1  EC50 (OE33; cell growth or viability; resazurin; 5 days): 1.63 µM
Cc1cc(C)n(C(C(=O)OC(C)C)n2nc(C)cc2C)n1  IC50 (A-431; cell growth or viability; MTT; 72 h): > 50 µM
CN(C)C1CCN(C(=O)/C=C/c2nn(CC3CCCC3)c3ncnc(N)c23)CC1  EC50 (OE33; cell growth or viability; resazurin; 5 days): > 30 µM
CC(=O)c1nn(-c2ccc(C)cc2)/c(=N/N=C(\C)c2ccc(NC(=O)c3ccccc3)cc2)s1  viability (HepG2; cell growth or viability; MTT; 0.625 µM): 5.4%
CC(C)(C)c1cnc(CSc2cnc(NC(=O)C3CCN(C(=O)COCCOCCSc4cccc5c4C(=O)N(C4CCC(=O)NC4=O)C5=O)CC3)s2)o1 (centres unmarked)  viability (HH; cell growth or viability; CCK-8; 0.5 µM): 13.5%
CC(=NNC(=O)c1ccccc1Br)c1ccc(Nc2nnc(-c3ccc(Cl)cc3)c3ccccc23)cc1  cell death (HepG2; cell growth or viability; MTT; 5 µM): 95.6%
C[C@H]1Oc2cc(cnc2N)-c2c(nn(C)c2C#N)CN(C)C(=O)c2ccc(F)cc21  IC50 (A-431; cell growth or viability): > 10 µM
C=CC(=O)NC1CCN(c2ncc3ncnc(Nc4ccc(Oc5ccc6c(c5)ncn6C)c(C)c4)c3n2)CC1  EC50 (SW 1116; cell growth or viability): 0.0152 µM
CCOC(=O)c1nn(-c2cccc(Cl)c2)/c(=N/N=C(\C)c2ccc(NC(=O)c3ccccc3)cc2)s1  viability (HepG2; cell growth or viability; MTT; 0.156 µM): 25.9%
O=C(Nc1ccccc1)Nc1ccc(Oc2nnc(-c3ccc(Cl)cc3)c3ccccc23)cc1  cell death (HepG2; cell growth or viability; MTT; 0.625 µM): 94.7%
Nc1ncnc2c1c(/C=C/C(=O)N1CCCC1)nn2CC1CCCC1  EC50 (OE33; cell growth or viability; resazurin; 5 days): > 30 µM
O=C(Nc1ccc([N+](=O)[O-])cc1)Nc1ccc(C(F)(F)F)cc1  IC50 (LAD2; degranulation): 0.17 µM
CC(C)(C)c1cnc(CSc2cnc(NC(=O)C3CCN(CCCCCCCSc4cccc5c4C(=O)N(C4CCC(=O)NC4=O)C5=O)CC3)s2)o1 (centres unmarked)  viability (HH; cell growth or viability; CCK-8; 0.1 µM): 92.7%
